Values after ≈ are worked out from the molar mass of the structure shown. Active and inactive are the calls of the source. No cut-off for these calls is given here.
Assays:
Bacillus subtilis = assay: Antimicrobial activity against Bacillus subtilis; format: functional, organism-based
A549 = assay: Cytotoxicity against human A549 cells; format: functional, cell-based
Summary of the method: (§1)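 Cultured tumour and normal cell lines: P-388 (lymphoid neoplasm, DBA/2 mouse), A-549 (human lung carcinoma), HT-29 (human colon carcinoma) and CV-1 (monkey kidney fibroblast). Potency was expressed as approximate IC50 values in μg/ml.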

P388 = assay: Cytotoxicity against DBA/2 mouse P388 cells; format: functional, cell-based; settings: DBA/2, P388; summary of the method: as §1
[1] = Cytotoxicity against african green monkey CV1 cells; format: cell-based; settings: chlorocebus aethiops, cv-1; summary of the method: as §1
HT-29 = assay: Cytotoxicity against human HT-29 cells; format: functional, cell-based; summary of the method: as §1
Staphylococcus aureus = assay: Antimicrobial activity against Staphylococcus aureus; format: functional, organism-based

CCC(=O)O[C@H]1C[C@H]2[C@]3(C)CC[C@H]4[C@@](C)(CC)CCC[C@]4(C)[C@H]3C[C@H](OC(C)=O)[C@]2(C)[C@@H](C=O)[C@@H]1C(C)=O
Activity (Bacillus subtilis): Active
IC50 (A549): 0.67 µg/mL (≈ 1.26 µM)
IC50 (P388): 0.67 µg/mL (≈ 1.26 µM)

CC[C@@]1(C)CCC[C@]2(C)[C@H]3C[C@H](OC(=O)CC(C)OC(C)=O)[C@]4(C)[C@@H](C=O)C(C(C)=O)=CC[C@H]4[C@]3(C)CC[C@@H]12 (stereo partly drawn)
Activity [1]: Active
Activity (HT-29): Active
IC50 (A549): 0.2 µg/mL (≈ 0.368 µM)
IC50 (P388): 0.2 µg/mL (≈ 0.368 µM)

CCC(O)CC(=O)O[C@H]1C[C@H]2[C@]3(C)CC[C@H]4[C@@](C)(CC)CCC[C@]4(C)[C@H]3C[C@H](OC(C)=O)[C@]2(C)[C@@H](C=O)[C@@H]1C(C)=O (stereo partly drawn)
Activity [1]: Active
Activity (HT-29): Active
IC50 (A549): 0.5 µg/mL (≈ 0.87 µM)
IC50 (P388): 0.5 µg/mL (≈ 0.87 µM)

CC[C@@]1(C)CCC[C@]2(C)[C@H]3C[C@H](OC(C)=O)[C@]4(C)[C@@H](C=O)[C@H](C(C)=O)[C@@H](OC(C)=O)C[C@H]4[C@]3(C)CC[C@@H]12
Activity (Bacillus subtilis): Active
IC50 (A549): 0.88 µg/mL (≈ 1.7 µM)
IC50 (P388): 0.91 µg/mL (≈ 1.76 µM)

CC[C@@]1(C)CCC[C@]2(C)[C@H]3C[C@H](OC(C)=O)[C@]4(C)[C@@H](C=O)[C@H](C(C)=O)[C@@H](OC(=O)C[C@@H](C)O)C[C@H]4[C@]3(C)CC[C@@H]12
Activity (Staphylococcus aureus): Active
Activity (Bacillus subtilis): Active
IC50 (A549): 0.66 µg/mL (≈ 1.18 µM)
IC50 (P388): 0.23 µg/mL (≈ 0.41 µM)

CCC(=O)OC(CC)CC(=O)O[C@H]1C[C@@H]2[C@@]3(C)CCC[C@](C)(CC)[C@@H]3CC[C@@]2(C)[C@@H]2CC=C(C(C)=O)[C@H](C=O)[C@@]12C (stereo partly drawn)
Activity (Bacillus subtilis): Active
IC50 (A549): 0.21 µg/mL (≈ 0.368 µM)
IC50 (P388): < 0.12 µg/mL

CC[C@@]1(C)CCC[C@]2(C)[C@H]3C[C@H](OC(C)=O)[C@]4(C)[C@@H](C=O)[C@H](C(C)=O)[C@@H](O)C[C@H]4[C@]3(C)CC[C@@H]12
Activity [1]: Active
Activity (HT-29): Active
IC50 (A549): 0.1 µg/mL (≈ 0.211 µM)
IC50 (P388): 0.1 µg/mL (≈ 0.211 µM)

CCC(CC(=O)O[C@H]1C[C@@H]2[C@@]3(C)CCC[C@](C)(CC)[C@@H]3CC[C@@]2(C)[C@@H]2CC=C(C(C)=O)[C@H](C=O)[C@@]12C)OC(C)=O (stereo partly drawn)
Activity (Bacillus subtilis): Active
IC50 (A549): 0.25 µg/mL (≈ 0.449 µM)
IC50 (P388): < 0.12 µg/mL

Reference: ChEMBL document CHEMBL1149738, “New cytotoxic scalarane sesterterpenes from the Dictyoceratid sponge Strepsichordaia lendenfeldi” (J Nat Prod, 1992)
